Consider four compounds from ChEMBL document CHEMBL5046217, “Discovery of New Imidazo[2,1-b]thiazole Derivatives as Potent Pan-RAF Inhibitors with Promising In Vitro and In Vivo Anti-melanoma Activity” (J Med Chem, 2021).

Data set [1] addresses Serine/threonine-protein kinase B-raf (Homo sapiens, UniProt P15056). The data set can be described thus: Inhibition of human wild type BRAF using myelin basic protein as substrate in presence of [gamma-33P]ATP incubated for 40 mins by scintillation counting method. The essentials:
(§1)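 Radiometric kinase assay run at Reaction Biology. Kinase (5−10 mU) in 25 mM Tris pH 7.5, 0.02 mM EGTA, 10 mM magnesium acetate with 0.66 mg/mL myelin basic protein and [γ-33P]ATP at 1 μM ATP. Reaction started with Mg-ATP and run 40 min at room temperature, then stopped with 3% phosphoric acid. Spotted on P30 filtermat, washed, scintillation counted.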

The target in data set [2] is RAF proto-oncogene serine/threonine-protein kinase (Homo sapiens, UniProt P04049). In words: Inhibition of human wild type CRAF using myelin basic protein as substrate in presence of [gamma-33P]ATP incubated for 40 mins by scintillation counting method.
RAF proto-oncogene serine/threonine-protein kinase, sequence (P04049 whole entry): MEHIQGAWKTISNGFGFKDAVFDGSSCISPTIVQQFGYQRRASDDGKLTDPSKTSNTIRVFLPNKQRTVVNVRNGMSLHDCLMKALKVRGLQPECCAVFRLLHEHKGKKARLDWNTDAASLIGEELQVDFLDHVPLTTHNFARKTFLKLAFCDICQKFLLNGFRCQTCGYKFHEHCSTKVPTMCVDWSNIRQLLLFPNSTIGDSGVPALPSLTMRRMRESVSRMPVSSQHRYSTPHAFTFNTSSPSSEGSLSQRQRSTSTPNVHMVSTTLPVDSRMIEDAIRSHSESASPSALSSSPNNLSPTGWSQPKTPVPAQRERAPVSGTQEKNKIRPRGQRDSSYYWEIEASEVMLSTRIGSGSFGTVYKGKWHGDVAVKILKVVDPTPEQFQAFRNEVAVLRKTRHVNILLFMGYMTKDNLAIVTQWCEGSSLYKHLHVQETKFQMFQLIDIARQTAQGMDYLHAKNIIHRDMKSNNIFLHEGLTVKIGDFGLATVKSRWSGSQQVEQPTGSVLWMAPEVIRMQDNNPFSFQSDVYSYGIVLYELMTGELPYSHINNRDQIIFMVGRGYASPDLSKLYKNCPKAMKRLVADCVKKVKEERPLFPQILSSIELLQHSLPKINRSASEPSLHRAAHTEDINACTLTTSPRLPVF
For data set [3], the target named is Tyrosine-protein kinase ABL1 (Homo sapiens, UniProt P00519). The data set can be described thus: Inhibition of ABL1 (unknown origin) incubated for 1 hr by qPCR analysis.
Data set [4] concerns the target Serine/threonine-protein kinase/endoribonuclease IRE1 (Homo sapiens, UniProt O75460). In words: Inhibition of ERN1 (unknown origin) incubated for 1 hr by qPCR analysis. The essentials: (§2)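 Competition binding assay. Kinases were either T7-phage-tagged (grown in an E. coli BL21-derived host) or expressed in HEK-293 cells and DNA-tagged. […] Bound kinase was eluted with non-biotinylated ligand and quantified by qPCR.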
For orientation: In qPCR the cycle at which signal appears reflects the starting amount.

Data set [5] deals with T1, Receptor-type tyrosine-protein kinase FLT3 (Homo sapiens, UniProt P36888).
T1 sequence (P36888 whole entry): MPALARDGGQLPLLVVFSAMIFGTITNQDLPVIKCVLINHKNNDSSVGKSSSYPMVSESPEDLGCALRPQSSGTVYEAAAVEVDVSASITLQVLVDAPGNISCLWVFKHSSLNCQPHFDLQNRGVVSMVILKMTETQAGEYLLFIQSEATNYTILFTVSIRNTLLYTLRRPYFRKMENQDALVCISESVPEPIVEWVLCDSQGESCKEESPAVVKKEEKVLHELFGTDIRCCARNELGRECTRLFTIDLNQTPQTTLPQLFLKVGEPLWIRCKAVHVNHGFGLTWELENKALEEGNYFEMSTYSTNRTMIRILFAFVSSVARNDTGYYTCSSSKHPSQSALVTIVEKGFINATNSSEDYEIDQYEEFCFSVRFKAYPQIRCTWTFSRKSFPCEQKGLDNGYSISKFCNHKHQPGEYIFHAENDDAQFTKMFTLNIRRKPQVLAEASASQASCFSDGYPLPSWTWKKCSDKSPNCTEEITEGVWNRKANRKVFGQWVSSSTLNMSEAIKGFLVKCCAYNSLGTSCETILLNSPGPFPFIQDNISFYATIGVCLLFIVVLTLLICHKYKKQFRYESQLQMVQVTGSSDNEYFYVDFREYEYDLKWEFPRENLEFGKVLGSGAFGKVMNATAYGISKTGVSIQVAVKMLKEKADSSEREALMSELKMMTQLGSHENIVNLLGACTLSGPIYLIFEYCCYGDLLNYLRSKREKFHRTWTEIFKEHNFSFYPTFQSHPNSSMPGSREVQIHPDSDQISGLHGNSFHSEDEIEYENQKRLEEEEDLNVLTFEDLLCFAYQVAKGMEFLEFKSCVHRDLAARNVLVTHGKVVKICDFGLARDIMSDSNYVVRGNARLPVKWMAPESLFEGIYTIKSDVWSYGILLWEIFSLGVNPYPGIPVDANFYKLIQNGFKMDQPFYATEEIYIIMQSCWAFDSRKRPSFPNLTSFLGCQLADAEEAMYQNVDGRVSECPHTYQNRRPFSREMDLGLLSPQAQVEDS
In words: Inhibition of FLT3 (unknown origin) incubated for 1 hr by qPCR analysis. An outline of the steps: as §2

The target of data set [6] is Homeodomain-interacting protein kinase 1 (Homo sapiens, UniProt Q86Z02). In words: Inhibition of HIPK1 (unknown origin) incubated for 1 hr by qPCR analysis. The essentials: as §2
Homeodomain-interacting protein kinase 1, sequence (Q86Z02 whole entry): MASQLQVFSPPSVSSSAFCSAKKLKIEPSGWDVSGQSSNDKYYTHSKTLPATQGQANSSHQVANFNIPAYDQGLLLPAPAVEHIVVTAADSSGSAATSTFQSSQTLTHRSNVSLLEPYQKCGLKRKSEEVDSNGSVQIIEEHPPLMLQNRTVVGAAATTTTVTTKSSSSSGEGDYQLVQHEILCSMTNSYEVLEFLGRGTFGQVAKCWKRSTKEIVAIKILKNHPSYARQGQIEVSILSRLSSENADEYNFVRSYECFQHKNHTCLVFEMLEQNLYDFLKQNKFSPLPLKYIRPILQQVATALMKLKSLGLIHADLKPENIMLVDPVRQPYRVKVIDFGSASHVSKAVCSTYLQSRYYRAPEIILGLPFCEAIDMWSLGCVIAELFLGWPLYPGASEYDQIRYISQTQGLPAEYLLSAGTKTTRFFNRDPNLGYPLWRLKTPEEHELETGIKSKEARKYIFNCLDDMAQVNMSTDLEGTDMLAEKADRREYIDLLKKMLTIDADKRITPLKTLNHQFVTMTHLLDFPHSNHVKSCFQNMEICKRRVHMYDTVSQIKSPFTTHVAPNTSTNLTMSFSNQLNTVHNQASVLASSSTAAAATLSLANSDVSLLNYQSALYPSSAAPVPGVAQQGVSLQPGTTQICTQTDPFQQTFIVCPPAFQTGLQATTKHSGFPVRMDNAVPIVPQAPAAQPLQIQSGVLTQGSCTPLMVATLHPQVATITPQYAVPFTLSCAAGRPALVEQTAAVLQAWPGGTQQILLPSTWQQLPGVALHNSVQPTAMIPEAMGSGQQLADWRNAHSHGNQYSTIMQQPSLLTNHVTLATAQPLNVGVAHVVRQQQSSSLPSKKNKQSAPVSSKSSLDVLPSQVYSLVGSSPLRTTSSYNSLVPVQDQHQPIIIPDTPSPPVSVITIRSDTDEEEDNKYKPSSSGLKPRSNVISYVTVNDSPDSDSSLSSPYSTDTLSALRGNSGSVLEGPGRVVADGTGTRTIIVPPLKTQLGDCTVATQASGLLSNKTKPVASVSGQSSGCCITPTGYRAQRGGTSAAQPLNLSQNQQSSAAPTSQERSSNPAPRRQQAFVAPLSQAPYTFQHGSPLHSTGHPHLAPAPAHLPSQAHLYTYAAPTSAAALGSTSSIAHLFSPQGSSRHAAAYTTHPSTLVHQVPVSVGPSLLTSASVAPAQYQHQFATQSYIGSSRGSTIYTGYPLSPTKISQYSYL
Data set [7] concerns the target Mitogen-activated protein kinase 8 (Homo sapiens, UniProt P45983). The data set can be described thus: Inhibition of MAPK8 (unknown origin) incubated for 1 hr by qPCR analysis. The essentials: as §2
The target of data set [8] is Mitogen-activated protein kinase 11 (Homo sapiens, UniProt Q15759). In words: Inhibition of MAPK11 (unknown origin) incubated for 1 hr by qPCR analysis. The essentials:
as §2

Data set [9] addresses Mitogen-activated protein kinase 14 (Homo sapiens, UniProt Q16539). In words: Inhibition of MAPK14 (unknown origin) incubated for 1 hr by qPCR analysis. The essentials:
as §2

In data set [10] the target is Mitogen-activated protein kinase kinase kinase 20 (Homo sapiens, UniProt Q9NYL2). The data set can be described thus: Inhibition of ZAK (unknown origin) incubated for 1 hr by qPCR analysis. The essentials: as §2
Mitogen-activated protein kinase kinase kinase 20, sequence (Q9NYL2 whole entry): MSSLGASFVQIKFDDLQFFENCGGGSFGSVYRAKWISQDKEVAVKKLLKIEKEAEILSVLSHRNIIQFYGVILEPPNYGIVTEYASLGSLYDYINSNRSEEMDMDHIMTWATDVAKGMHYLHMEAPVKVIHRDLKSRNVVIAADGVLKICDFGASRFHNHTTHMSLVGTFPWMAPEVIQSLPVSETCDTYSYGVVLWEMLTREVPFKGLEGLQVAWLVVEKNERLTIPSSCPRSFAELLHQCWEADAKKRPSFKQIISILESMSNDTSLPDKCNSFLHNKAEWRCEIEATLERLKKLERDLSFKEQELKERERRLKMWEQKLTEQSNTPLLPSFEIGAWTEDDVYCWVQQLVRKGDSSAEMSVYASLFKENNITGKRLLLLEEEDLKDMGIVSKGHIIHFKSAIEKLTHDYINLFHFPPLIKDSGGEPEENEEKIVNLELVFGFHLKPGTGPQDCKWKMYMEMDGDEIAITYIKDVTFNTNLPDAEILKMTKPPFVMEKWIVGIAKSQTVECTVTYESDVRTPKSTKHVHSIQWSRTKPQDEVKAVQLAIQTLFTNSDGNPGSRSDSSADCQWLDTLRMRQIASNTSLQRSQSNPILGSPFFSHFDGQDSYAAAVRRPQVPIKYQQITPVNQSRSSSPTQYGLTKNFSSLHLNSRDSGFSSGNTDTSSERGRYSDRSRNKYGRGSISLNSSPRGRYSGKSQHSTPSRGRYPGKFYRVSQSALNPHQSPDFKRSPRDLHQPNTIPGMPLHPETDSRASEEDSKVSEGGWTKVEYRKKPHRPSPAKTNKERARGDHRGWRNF
The target of data set [11] is Fibroblast growth factor receptor 1 (Homo sapiens, UniProt P11362). The data set can be described thus: Inhibition of FGFR1 (unknown origin) incubated for 1 hr by qPCR analysis.
The target of data set [12] is Serine/threonine-protein kinase B-raf (Homo sapiens, UniProt P15056, V600E). In words: Inhibition of human BRAF V600E mutant using myelin basic protein as substrate in presence of [gamma-33P]ATP incubated for 40 mins by scintillation counting method. An outline of the steps:
as §1

Data set [13] can be described thus: Cytotoxicity against human L132 cells assessed as cell growth inhibition incubated for 48 hrs by MTT assay. The data set is classed as toxicity, cell-based. (Formazan colour is commonly taken as a measure of viable cells.)
Data set [14] in a line: Cytotoxicity against human BJ cells assessed as cell growth inhibition incubated for 48 hrs by MTT assay. The data set is classed as toxicity, cell-based. The essentials:
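BJ1 normal skin fibroblasts were seeded at 10 × 10³ cells/well with compound in triplicate wells and grown in DMEM-F12 at 37 °C, 5% CO₂, across an eight-point dilution series. Growth inhibition was calculated as (1 − T/C) × 100, and IC50 was taken from the dose–response curve.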

Serine/threonine-protein kinase B-raf (Homo sapiens, UniProt P15056), sequence (P15056 whole entry): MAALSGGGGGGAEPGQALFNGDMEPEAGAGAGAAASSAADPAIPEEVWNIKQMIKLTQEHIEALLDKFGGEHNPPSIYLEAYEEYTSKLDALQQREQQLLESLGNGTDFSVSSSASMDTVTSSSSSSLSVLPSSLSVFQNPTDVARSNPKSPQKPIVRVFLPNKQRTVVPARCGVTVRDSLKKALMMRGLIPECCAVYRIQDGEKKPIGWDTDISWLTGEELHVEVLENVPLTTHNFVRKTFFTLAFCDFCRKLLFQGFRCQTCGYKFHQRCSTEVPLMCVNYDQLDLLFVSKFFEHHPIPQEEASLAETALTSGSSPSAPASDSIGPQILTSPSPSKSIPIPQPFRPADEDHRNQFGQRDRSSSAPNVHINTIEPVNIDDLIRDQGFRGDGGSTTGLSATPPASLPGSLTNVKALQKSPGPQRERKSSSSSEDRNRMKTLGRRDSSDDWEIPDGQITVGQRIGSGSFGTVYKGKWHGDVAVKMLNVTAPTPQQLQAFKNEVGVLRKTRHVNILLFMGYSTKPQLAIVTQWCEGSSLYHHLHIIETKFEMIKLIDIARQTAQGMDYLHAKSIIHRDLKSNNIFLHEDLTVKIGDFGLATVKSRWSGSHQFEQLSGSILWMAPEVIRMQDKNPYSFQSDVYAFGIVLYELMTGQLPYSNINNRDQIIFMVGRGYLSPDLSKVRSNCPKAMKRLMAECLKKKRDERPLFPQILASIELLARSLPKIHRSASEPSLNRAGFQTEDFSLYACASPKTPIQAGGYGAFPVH
Mitogen-activated protein kinase 11, sequence (Q15759 whole entry): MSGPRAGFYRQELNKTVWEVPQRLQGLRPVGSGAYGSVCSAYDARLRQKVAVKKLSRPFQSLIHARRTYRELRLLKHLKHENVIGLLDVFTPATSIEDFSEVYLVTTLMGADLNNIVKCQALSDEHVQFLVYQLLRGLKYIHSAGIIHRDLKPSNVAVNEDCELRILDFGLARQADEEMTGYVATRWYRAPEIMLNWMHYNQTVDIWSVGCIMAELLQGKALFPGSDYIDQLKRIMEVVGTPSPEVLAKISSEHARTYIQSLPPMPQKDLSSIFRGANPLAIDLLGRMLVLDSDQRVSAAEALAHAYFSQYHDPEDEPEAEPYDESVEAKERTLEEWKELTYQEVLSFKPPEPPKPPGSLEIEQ
Mitogen-activated protein kinase 8, sequence (P45983 whole entry): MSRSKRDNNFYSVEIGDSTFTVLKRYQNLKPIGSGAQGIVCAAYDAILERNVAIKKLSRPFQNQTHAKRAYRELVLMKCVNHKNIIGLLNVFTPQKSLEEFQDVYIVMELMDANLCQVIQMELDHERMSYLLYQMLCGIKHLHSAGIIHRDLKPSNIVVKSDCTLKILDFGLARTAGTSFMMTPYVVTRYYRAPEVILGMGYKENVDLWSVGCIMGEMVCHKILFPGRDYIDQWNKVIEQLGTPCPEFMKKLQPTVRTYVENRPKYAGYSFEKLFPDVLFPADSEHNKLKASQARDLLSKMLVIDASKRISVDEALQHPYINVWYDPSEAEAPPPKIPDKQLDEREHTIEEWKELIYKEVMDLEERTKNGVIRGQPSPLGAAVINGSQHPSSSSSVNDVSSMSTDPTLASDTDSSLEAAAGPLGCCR
Mitogen-activated protein kinase 14, sequence (Q16539 whole entry): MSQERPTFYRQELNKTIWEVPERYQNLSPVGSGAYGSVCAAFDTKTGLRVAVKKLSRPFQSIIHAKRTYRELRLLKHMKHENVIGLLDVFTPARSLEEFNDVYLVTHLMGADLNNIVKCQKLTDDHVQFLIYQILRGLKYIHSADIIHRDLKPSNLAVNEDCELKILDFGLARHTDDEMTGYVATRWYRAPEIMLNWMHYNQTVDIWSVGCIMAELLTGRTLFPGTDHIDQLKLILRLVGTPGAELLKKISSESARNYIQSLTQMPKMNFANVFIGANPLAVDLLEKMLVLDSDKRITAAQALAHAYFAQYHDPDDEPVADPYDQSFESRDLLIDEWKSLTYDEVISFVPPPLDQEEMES

In general, IC50 refers to the concentration that inhibits the measured activity by half. For `O=S(=O)(NCCNc1nccc(-c2c(-c3cccc(O)c3)nc3sccn23)n1)c1ccc(F)cc1`, the IC50 in data set [1] is 2.7 nM; in [2], 6 nM; in data set [3], 10400 nM; in data set [4] it was 9540 nM; in [5], 1990 nM; in [6], 5130 nM. For the same compound, the IC50 was determined as 1350 nM in [7], 1210 nM in [8], 2010 nM in data set [9] and 7580 nM in [10].
For the compound `COc1cccc(-c2nc3sccn3c2-c2ccnc(NCCNS(=O)(=O)c3ccc(C(F)(F)F)cc3)n2)c1`, the IC50 in [2] was 142 nM; in data set [4] it was greater than 20000 nM; in data set [11], 15600 nM; in data set [5], 2170 nM; in data set [6] it was 4580 nM; in [7], 420 nM. Moreover, the values for the IC50 in data set [8], in data set [9] and in [10] were 120 nM, 98 nM and 8110 nM, respectively.
For `COc1cccc(-c2nc3sccn3c2-c2ccnc(NCCCNS(=O)(=O)c3cccc(F)c3)n2)c1`, the half-inhibitory concentration (IC50) was 526 nM in data set [1]; 102 nM in data set [12]; 111 nM in [2]; 15600 nM in data set [4]; 11800 nM in data set [11]; 2980 nM in data set [5]. The half-maximal inhibitory concentration (IC50) amounted to 3840 nM in data set [6]; 360 nM in [7]; 95 nM in data set [8]; 88 nM in [9]; 11300 nM in data set [10].
On to `COc1ccc(-c2nc3sccn3c2-c2ccnc(NCCNS(=O)(=O)c3ccc(C)cc3)n2)cc1`, for which the IC50 turned out to be 19300 nM in [1], 26600 nM in data set [12] and 21300 nM in data set [2]. Further, the IC50 at 48 h stood at 466000 nM in data set [13] and 126000 nM in [14].
